Screening results from PubChem.
Rows were chosen to be rich in hits. Some 3.3% of all compounds tested hit in one or more screens of this group.
MBD2 inh: MBD2-methylated oligo binding inhibition | inhibition, % at 4.4 µM | TR-FRET, MBD2 binding to methylated oligonucleotide | AID 686964 | 370,000 tested, 0.31% active | Q9UBB5; in the data active means inhibition above about 13%
LEDGF integ inh: blocks HIV-1 LEDGF/p75-dependent DNA integration; TR-FRET IN-LEDGF/p75 DNA integration, Eu/Cy5; inhibition, % at 3.7 µM; 370,000 tested, 0.64% active; AID 743269;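 active means inhibition above the screen-wide mean plus 3 SD, cut at about 13% in these data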;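 further: signal is the Cy5 over europium emission ratio at 671 and 618 nm; 0% = plate median of compound wells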
PRMT1 FP inh: inhibitors of human PRMT1 | recombinant PRMT1, activity-based probe fluorescence polarization | 370,000 tested, 1.3% active | inhibition, % at 2.79 µM | AID 652257 | Q99873;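 active means inhibition above about 21% made by adding two undisclosed values, limit read from the data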
TDP2 absorb: blocks human TDP2 phosphodiesterase activity; O95551; 370,000 tested, 0.34% active; recombinant TDP2, T5PNP hydrolysis, p-nitrophenol absorbance 415 nm; inhibition, % at 12.8 µM;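 active means inhibition above the mean of all tested compounds plus 3 SD, set per campaign, cut at about 25% in these data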;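 further: 0% = DMSO with enzyme and 100% = buffer with substrate but no TDP2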
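System – recombinant human TDP2 · Quantity – TDP2 enzyme at 120 nM final · Doses – single concentration, 12.8 µM nominal, with 1% DMSO · Incubation – 2 h at 37 °C · Measured by – epi absorbance of p-nitrophenol freed from T5PNP by hydrolysis · Read-out – % inhibition relative to enzyme-containing and enzyme-free wells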
SIAE inh: blocks human sialic acid acetylesterase | 370,000 tested, 0.69% active | inhibition, % at 9.66 µM | AID 1053197 | Q9HAT2 | SIAE FP-Rh probe binding, fluorescence polarization;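 active means inhibition above a cutoff: mean of compounds within the control limits plus 3 SD of those, cut at about 17% in these data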;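 further: 0% = plate median of compound wells and 100% = probe without SIAE protein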
UHRF1 MBD2 ctr: UHRF1 methyl-DNA binding inhibition. Q96T88. UHRF1 binding to methylated oligo, TR-FRET. inhibition, % at 4.4 µM. 370,000 tested, 0.75% active. AID 687016; in the data active means inhibition above about 21%;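 further: UHRF1 SRA domain binding a hemimethylated CpG hairpin DNA probe; 0% = median of test compound wells and 100% = reference inhibitor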
Target sequence (Q96T88 whole entry, looked up, the tested form may be a part): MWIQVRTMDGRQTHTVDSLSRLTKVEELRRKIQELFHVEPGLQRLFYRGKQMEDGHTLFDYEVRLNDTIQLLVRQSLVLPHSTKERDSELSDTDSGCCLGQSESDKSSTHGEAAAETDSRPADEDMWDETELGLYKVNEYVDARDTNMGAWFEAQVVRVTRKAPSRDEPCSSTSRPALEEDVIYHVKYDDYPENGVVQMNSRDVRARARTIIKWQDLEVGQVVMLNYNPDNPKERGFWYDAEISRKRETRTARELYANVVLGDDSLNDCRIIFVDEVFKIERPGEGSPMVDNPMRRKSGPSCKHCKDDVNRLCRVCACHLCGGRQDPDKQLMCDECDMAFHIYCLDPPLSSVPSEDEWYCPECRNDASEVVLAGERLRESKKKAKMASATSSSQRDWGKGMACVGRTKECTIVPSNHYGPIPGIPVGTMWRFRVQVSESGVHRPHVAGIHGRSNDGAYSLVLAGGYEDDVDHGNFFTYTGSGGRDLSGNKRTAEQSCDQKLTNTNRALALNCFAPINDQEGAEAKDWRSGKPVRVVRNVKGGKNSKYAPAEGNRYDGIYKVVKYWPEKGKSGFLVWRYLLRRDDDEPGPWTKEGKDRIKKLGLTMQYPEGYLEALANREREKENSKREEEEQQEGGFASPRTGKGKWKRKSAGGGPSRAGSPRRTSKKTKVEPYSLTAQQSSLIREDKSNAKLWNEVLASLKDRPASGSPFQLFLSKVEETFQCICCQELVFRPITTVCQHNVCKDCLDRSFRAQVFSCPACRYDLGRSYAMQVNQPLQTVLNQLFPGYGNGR
IN multimer act: HIV-1 integrase multimerization activation, counter-screen | activation, % at 7.7 µM | TR-FRET HIV-1 integrase multimerization, biochemical | shares compounds with LEDGF integ inh | 2,000 tested, 17% active; in the data active means activation above about 8.9%
TRFRET interf: counter-screen for LEDGF/p75 integration inhibitors: TR-FRET optical interference; 2,000 tested, under 10 active; shares compounds with LEDGF integ inh; inhibition, % at 7.7 µM; TR-FRET optical interference counterscreen, HIV-1 IN multimerization;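 active means inhibition above the mean over all tested compounds plus 3 SD, which no compound reached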;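 further: 0% = integrase with antibodies and DMSO and 100% = antibodies without integrase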
IN-LEDGF confirm: confirmation of HIV-1 LEDGF/p75-dependent integration inhibitors; shares compounds with LEDGF integ inh; inhibition, % at 3.7 µM; TR-FRET LEDGF/p75-dependent HIV-1 integration, biochemical; 2,000 tested, 36% active; in the data active means inhibition above about 14%
Active calls of the source: *; · = no result shown.

SMILES	MBD2 inh	LEDGF integ inh	PRMT1 FP inh	TDP2 absorb	SIAE inh	UHRF1 MBD2 ctr	IN multimer act	TRFRET interf	IN-LEDGF confirm
CN1CCN(CP(=O)(N2CCOCC2)N2CCOCC2)CC1	-3.0	26.5*	-1.6	2.4	3.2	-1.1	5.9	-20.6	3.0
Cc1ccc(/C=[N+](\[O-])c2ccc(N(C)C)cc2)c2nsnc12	-6.8	14.4*	3.1	15.7	9.1	0.2	10.4*	-37.5	11.4
CO/N=C(\C(=O)N[C@@H]1C(=O)N2C(C(=O)O)=C(COC(N)=O)CS[C@H]12)c1ccco1	1.7	14.4*	7.7	-12.2	0.8	25.4*	1.2	-5.8	15.7*
O=C(Cc1cnn(-c2ccccc2)c1)c1ccc(O)c(O)c1O	4.0	22.1*	39.4*	-6.7	-15.5	5.2	10.2*	-36.4	17.6*
Cc1cc(Nc2nc3ccccc3nc2Cl)n(-c2ccc([N+](=O)[O-])cc2)n1	2.3	81.7*	2.3	-9.7	6.9	-3.4	0.5	-2.4	-1.1
Cc1ccc(CSc2ccc3nnc(-c4cccnc4)n3n2)cc1	2.0	14.0*	1.0	5.7	-4.9	1.1	-0.1	0.3	5.8
CCCCCN1CCCCC(NC(=O)c2cc(OC)c(OC)c(OC)c2)C1=O (stereo not drawn)	3.3	0.1	0.7	-3.5	-6.6	-0.9	·	·	·
CC(=O)c1ccc(-c2cnc3c(NC=O)cc(-c4cnn(C)c4)cn23)cc1	-10.5	23.9*	7.1	2.8	-2.4	-9.7	-1.3	6.5	4.3
COC1=C[C@H](C(=O)NCc2ccc(Br)cc2)[C@H](C)[C@@H](c2ccccc2)CC1=O	0.8	21.9*	-1.5	-5.1	2.6	1.6	0.3	-1.3	-9.8
NC(=O)/C(=C\c1ccco1)NC(=O)c1ccco1	-8.1	14.0*	19.6	-8.1	13.9	-1.0	2.0	-9.9	2.7
CN1C(C(=O)NCc2cccc(C(F)(F)F)c2)CC2Cn3c(nc4ccccc43)C21 (stereo not drawn)	2.0	15.1*	-2.5	-6.5	3.8	-2.1	0.2	-0.6	-12.7
CCOC(=O)C1CCN(C(=O)C(C)(C)NC(=O)Nc2ccc(Cl)cc2Cl)CC1	-0.8	-2.2	-4.8	-2.6	4.0	4.1	·	·	·
O=C(NCc1ccc(Cl)cc1)c1ccc(Br)o1	0.6	55.8*	1.7	8.4	1.2	-0.6	0.4	-2.0	-7.2
CCCCN1C(=O)N2Cc3cc(OC)ccc3C2CS1(=O)=O (stereo not drawn)	-6.3	-0.6	0.3	1.0	-3.0	-1.8	·	·	·
COC[C@@H]1CCCN1c1cccc2c1S(=O)(=O)N(C1CC1)CCCO2	-0.4	-2.9	2.5	6.9	4.7	-3.9	·	·	·
N#Cc1cccc(C(=O)N2CCC(Oc3cccnc3)CC2)c1	5.3	3.8	-6.1	7.4	-2.5	-0.7	·	·	·
COC(=O)c1ccccc1NC(=O)c1ccc(-c2ccc(Br)cc2)o1	-3.0	2.6	-1.6	-6.1	-5.8	0.7	·	·	·
CC(C)c1ccc(OC[C@@H](O)CN2CCC(C(O)(c3ccccc3)c3ccccc3)CC2)cc1	-3.3	-2.3	-2.7	-8.2	2.7	-3.9	·	·	·
S=c1[nH]nc(-c2ccccc2)n1/N=C/C=C/c1ccco1	-0.2	13.9*	10.4	3.0	8.8	1.7	0.9	-4.5	16.1*
O=C1c2cc(O)c(O)cc2OC(c2ccc(O)c(O)c2)C1O (stereo not drawn)	1.7	49.2*	2.2	-2.6	8.9	0.7	14.9*	-74.8	55.4*
Cc1nnc(SCC(=O)Nc2ccc(Cl)cn2)n1Cc1ccccc1	-0.7	16.2*	1.9	0.9	-1.8	-1.1	0.2	-1.0	0.0
CCN1CCc2c(sc(NC(=O)Cc3ccccc3)c2C(N)=O)C1	1.3	-3.5	3.1	10.2	-0.6	2.0	·	·	·
CC(=O)N1CC=C2C(C#N)=C(N)C(C#N)(C#N)[C@H](c3ccoc3)[C@H]2C1	-5.3	1.4	20.6	6.5	2.1	-6.8	·	·	·
COc1ccc(OC)c(C2CC(=O)N3CN(c4cccc(Cl)c4)CSC3=C2C#N)c1 (stereo not drawn)	1.6	-1.1	18.0	11.5	-0.5	0.9	·	·	·
CC(C(=O)N(C)C1CCS(=O)(=O)C1)N1C(=O)/C(=C/c2ccco2)SC1=S (stereo not drawn)	-2.0	29.7*	23.7*	-6.8	3.8	12.9	1.6	-8.2	15.0*
SMILES	MBD2 inh	LEDGF integ inh	PRMT1 FP inh	TDP2 absorb	SIAE inh	UHRF1 MBD2 ctr	IN multimer act	TRFRET interf	IN-LEDGF confirm
CC1=N/C(=C/c2ccco2)C(=O)O1	4.4	13.4*	9.6	13.7	7.0	9.5	10.2*	-51.5	54.2*
CCOC(=O)N(C)[C@H]1C[C@H]2c3[nH]c4cccc(-c5cccc(F)c5)c4c3CCN2C(=O)[C@H]1[C@H](C)O	-5.7	-0.3	0.1	-2.4	8.5	0.8	·	·	·
O=C(Cc1ccccc1)N1CCC(Oc2cccnc2)CC1	5.8	-4.1	-2.8	-0.9	-1.8	0.5	·	·	·
Cc1ccc(Cl)cc1-c1ccc(C=Nc2ccc(N3CCOCC3)cc2)o1	-6.3	27.8*	1.2	23.4	3.3	-3.2	3.9	-13.8	11.2
Nc1c(C(=O)N/N=C/c2cccnc2)oc2nc(-c3ccccc3)cc(-c3ccco3)c12	-6.9	4.8	3.3	-4.4	7.0	-4.9	·	·	·
CC(=C/c1ccco1)/C=N/NC(=O)Cc1cccn1C	1.9	20.9*	3.8	-1.7	15.5	5.0	-1.3	4.7	9.8
CN1CCN(CCCCOc2ccc(Br)cc2)CC1	10.7	1.0	5.5	4.3	3.6	3.5	·	·	·
CCCCNS(=O)(=O)CC1NCc2cc(F)ccc21 (stereo not drawn)	-1.1	4.3	2.8	-6.5	-4.3	-0.3	·	·	·
COC(=O)C1CN(Cc2ccccc2)CCS(=O)(=O)N1Cc1ccccc1 (stereo not drawn)	-1.4	1.9	-3.0	-3.3	-2.5	2.1	·	·	·
CCn1c(=O)c(C(=O)CN2CCN(S(=O)(=O)c3cc(C)ccc3C)CC2)c(N)n(Cc2ccccc2)c1=O	-0.1	49.8*	-0.4	10.1	-4.2	-2.4	1.1	-5.5	-5.1
Cc1cc(S(=O)(=O)NC(=O)[C@H]2O[C@@H](n3ccc(=O)[nH]c3=O)[C@H](O)[C@@H]2O)ccc1Br	0.9	7.0	4.3	8.1	2.0	2.5	·	·	·
COc1ccc2c(c1)C[C@@H](CON1C(C)(C)CCCC1(C)C)N2S(=O)(=O)c1ccc(C)cc1	-4.9	6.0	-3.1	-5.0	-1.9	-0.7	·	·	·
Cc1ccc(-c2cc(-c3nnc(SCC(=O)NC4CCCCC4)n3N)[nH]n2)cc1	-4.9	2.6	0.8	3.4	-5.4	0.0	·	·	·
COC(=O)CCc1nc2ccccc2[nH]c1=O	-1.4	5.8	1.9	-12.7	3.4	0.1	·	·	·
CC(C)C[C@@H]1COc2cc(Br)ccc2S(=O)(=O)N1Cc1cn(Cc2ccc(F)cc2)nn1	2.3	1.4	0.3	-0.1	-1.0	0.0	·	·	·
